Experimental data gathered from unrelated publications.
Compare with care: the assays were run in different laboratories.
Target: Ephrin type-B receptor 3 (EPHB3, Homo sapiens, UniProt P54753)
Residues used in one study (P54753 34-998): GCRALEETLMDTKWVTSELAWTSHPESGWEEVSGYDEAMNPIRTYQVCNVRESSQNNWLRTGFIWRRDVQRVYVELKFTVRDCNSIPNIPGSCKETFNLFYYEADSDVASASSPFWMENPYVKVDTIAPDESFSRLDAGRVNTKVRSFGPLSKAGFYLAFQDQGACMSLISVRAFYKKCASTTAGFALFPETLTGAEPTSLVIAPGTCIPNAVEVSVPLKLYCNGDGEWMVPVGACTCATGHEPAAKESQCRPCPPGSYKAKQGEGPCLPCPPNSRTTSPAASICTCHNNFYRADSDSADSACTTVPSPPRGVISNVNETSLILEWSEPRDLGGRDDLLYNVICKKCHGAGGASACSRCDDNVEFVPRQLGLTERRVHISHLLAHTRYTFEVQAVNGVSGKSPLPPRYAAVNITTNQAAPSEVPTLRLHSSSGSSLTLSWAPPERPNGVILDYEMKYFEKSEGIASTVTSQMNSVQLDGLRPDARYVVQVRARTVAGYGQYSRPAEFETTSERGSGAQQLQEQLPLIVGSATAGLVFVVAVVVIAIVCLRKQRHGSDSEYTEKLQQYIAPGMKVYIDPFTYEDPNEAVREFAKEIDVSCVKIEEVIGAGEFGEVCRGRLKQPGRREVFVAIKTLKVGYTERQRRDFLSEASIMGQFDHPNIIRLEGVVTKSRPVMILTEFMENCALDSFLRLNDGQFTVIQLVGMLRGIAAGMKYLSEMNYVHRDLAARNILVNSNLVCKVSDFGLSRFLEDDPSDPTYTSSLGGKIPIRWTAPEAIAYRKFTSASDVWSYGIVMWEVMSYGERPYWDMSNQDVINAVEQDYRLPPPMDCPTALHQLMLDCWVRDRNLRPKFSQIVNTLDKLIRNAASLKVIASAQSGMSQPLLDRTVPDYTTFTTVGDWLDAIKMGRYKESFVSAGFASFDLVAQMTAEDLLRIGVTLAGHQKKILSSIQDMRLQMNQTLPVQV

CCN(CC)c1ccc(C2=NNC(=O)CC2C)cc1[N+](=O)[O-] (centres unmarked) — remaining activity (enzyme activity, inhibitor; 10 µM): 102%
Cc1ccc(Nc2nccc(N(C)c3ccc4c(C)n(C)nc4c3)n2)cc1S(N)(=O)=O — remaining signal (cell-free assay; 0.5 µM): 71.7%
O=C(Nc1cnn(-c2csc(C(=O)NC3COC3)c2)c1)Nc1ccccc1Cl — remaining activity (enzyme activity, inhibitor; 5 µM): 95.6%
C#Cc1cccc(Nc2ncnc3cc(OCCOC)c(OCCOC)cc23)c1 — remaining signal (cell-free assay; 0.5 µM): 58%
CC(C)(C)c1nc2c(s1)c1nc(N)ncc1c1ccc(NS(=O)(=O)c3c(F)cccc3F)c(F)c12 — remaining activity (enzyme activity, inhibitor, radiometric; 1 µM): 93%
CCN(CC)CCNC(=O)c1c(C)[nH]c(/C=C2\C(=O)Nc3ccc(F)cc32)c1C — inhibition (enzyme activity, inhibitor; 0.3 µM): -5%
CC/C(=N\NC(=O)NCc1cccc(O)c1)c1ccc(O)c(C)c1O — inhibition (enzyme activity, inhibitor; 0.1 µM): 0.6%
Cc1ccc(C(=O)Nc2ccc(CN3CCN(C)CC3)c(C(F)(F)F)c2)cc1C#Cc1cnc2cccnn12 — remaining signal (cell-free assay; 23.5 nM): 100%
Cn1cncc1C1=CN(c2ncnc3[nH]cnc23)CCS1 — inhibition (enzyme activity, inhibitor, radiometric; 2 µM): 20.2%
CO[C@@H](C)c1c(Nc2ccc([C@H](N(C)C(=O)C3CCS(=O)(=O)CC3)C(F)(F)F)cc2)cnc2cc(Cl)nn12 — remaining binding (cell-free assay, competition with immobilised ligand; 1 µM): 100%
O=C(Nc1cnn(-c2csc(C(=O)NC3COC3)c2)c1)Nc1c(F)cccc1Cl — remaining activity (enzyme activity, inhibitor; 5 µM): 96.5%
COc1cc(Nc2cnc(C#N)c(O[C@H](C)CN(C)C)n2)ncc1-c1cnn(C)c1 — remaining activity (enzyme activity, inhibitor, radiometric; 1 µM): 68%
Cc1cnc(NC2CCOCC2)nc1-n1cnc(C(=O)NC(CN)c2cc(F)cc(Cl)c2)c1 (centres unmarked) — remaining activity (enzyme activity, inhibitor, radiometric; 1 µM): 115%
CCCOc1ccc([C@@H]2[C@@H](C(=O)O)[C@H](c3ccc4c(c3)OCO4)CN2CC(=O)Nc2c(CC)cccc2CC)cc1 — remaining binding (cell-free assay, competition with immobilised ligand; 1 µM): 96%
Nc1nc(Nc2ccccc2)sc1C(=O)c1c(F)cccc1F — remaining activity (enzyme activity, inhibitor; 10 µM): 59%
CS(=O)(=O)N1CCCC(NC(=O)[C@H](CCC2CCCCC2)NC(=O)c2ccc(CNc3ncnc4c3nnn4-c3ccccc3)cc2)C1 (some centres unmarked) — remaining binding (cell-free assay, competition with immobilised ligand; 0.1 µM): 91%
COc1ccnn2ncc(-c3ccnc(N(C)C)n3)c12 — remaining binding (binding; 1 µM): 100%
CC(C)(C)C(=O)c1sc(NC2CCCCC2)nc1N — remaining activity (enzyme activity, inhibitor; 10 µM): 94%
CC(C)CC(=O)N1CCc2nc(-c3ccc(Br)cc3)nc(N(C)Cc3ccccc3)c2C1 — remaining binding (cell-free assay, competition with immobilised ligand; 0.1 µM): 100%
FC(F)c1nc2ccccc2n1-c1nc(N2CCOCC2)nc(N2CCOCC2)n1 — remaining activity (enzyme activity, inhibitor; 10 µM): 113%
COc1cc2ncnc(Nc3ccc(Oc4ccccc4)c(C)c3C)c2cc1OC — inhibition (enzyme activity, inhibitor; 1 µM): 2%
CN(C(=O)c1ccccc1)c1cc(N(C)c2ccc3c(c2)CCc2ccc(C(=O)NCCN4CCOCC4)cc2C3=O)ccc1F — remaining binding (cell-free assay, competition with immobilised ligand; 1 µM): 94%
CNC(=O)c1cc(Oc2ccc(NC(=O)Nc3ccc(Cl)c(C(F)(F)F)c3)cc2)ccn1 — inhibition (enzyme activity, inhibitor; 10 µM): 38%
Cn1cc(Cl)c2c(Oc3c(F)cc(Nc4cc(Cl)nc(N)n4)cc3F)ccnc21 — remaining binding (cell-free assay, competition with immobilised ligand; 0.1 µM): 100%
O=C1Nc2ccc(Cl)cc2C1=Cc1cc(Cl)c(O)c(Cl)c1 — remaining signal (cell-free assay; 0.5 µM): 91%
COc1cccc(CNC(=O)c2nc3scc(COCc4ccc(C(=O)O)cc4)c3c(=O)[nH]2)c1 — remaining binding (cell-free assay, competition with immobilised ligand; 1 µM): 85.4%
O=C1NC(=O)c2cc(Nc3ccc(F)cc3)c(Nc3ccc(F)cc3)cc21 — remaining signal (cell-free assay; 0.5 µM): 94.7%
CN(C)C(=O)Cn1cc(-c2nc(C3(c4ccc(-c5cnc(N)nc5)cc4)CC3)no2)cn1 — remaining binding (cell-free assay, competition with immobilised ligand; 1 µM): 95%
COc1cc2nccc(Oc3ccc(NC(=O)Nc4ccc(F)cc4F)c(F)c3)c2cc1OC — ΔTm (thermal stability, DSF; 10 µM): 5 to 10 °C
